Results: PubChem BioAssay
Active and inactive are the calls of the source.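 The calls were made as follows, unless noted: active = viability at or below 30% in both replicate assays; inconclusive = viability at or below 30% in just one of the two assays; inactive = the rest.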

Legend:
[1] = reduced viability of SK-BR-3 breast cancer cells – cell-based, 24 h, human, pilot screen (AID 572;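 active = viability at or below 10% of carrier control in both of two separate runs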;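 also: compound exposure lasted between 18 and 24 h rather than exactly 24 h; 100% = carrier-treated control wells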); conditions: SK-BR-3 viability, CellTiter-Glo luminescence, at 10 µM, stronger effect = lower value
[2] = HUVEC growth inhibition – cell-based, human, primary screen (AID 575); conditions: HUVEC proliferation, CellTiter-Glo luminescence, 72 h; at 10 µM; stronger effect = lower value;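 also: 100% = median of untreated cell wells with 0.1% DMSO on each plate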
In short: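 Assay system: primary human umbilical vein endothelial cells / Buffer or medium: endothelial basal medium with 2% FBS plus growth supplements / Compound dosing: one dose, 10 µM final, 0.1% DMSO / Timing: 72 h treatment at 37 °C / Signal: CTG luminescence / Benchmarks: 32 DMSO-only cell-control wells (high), 32 MePR drug-control wells (low) per plate / Plate: collagen-coated 384-well format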

[3] = H69AR cell proliferation blockers – human, duplicate replicates, primary screen (AID 580;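 active = viability at or under a set limit in both replicates, limit being median viability minus 3 SD, cut at about 48% in these data, passing the limit was not always enough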;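 also: 100% = mean luminescence of untreated wells and 0% = no signal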); conditions: H69AR lung tumor cells viability, ATP luminescence, 72 h; at 10 µM; stronger effect = lower value
[4] = MRP1 drug-resistance reversers in H69AR cells – cell-based, doxorubicin co-treatment, pilot screen (AID 601;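 active = viability loss from added drug above about 55%, and viability with drug at most 40%, in both replicates, limit read from the data, passing the limit was not always enough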); conditions: CellTiter-Glo, 72 h, at 10 µM; for differential viability (reversal): stronger effect = higher value
[5] = yeast transport mutant growth inhibition pilot in 384-well plates, post-Golgi transport modulator project (AID 636; in the data active = inhibition above about 31%); conditions: absorbance 615 nm, about 18 h, stronger effect = higher value
[6] = growth suppression of yeast trafficking mutant, preliminary HTS, modulators of trafficking downstream of Golgi apparatus project, 1536-format plate, OD 615 nm (AID 637; in the data active = inhibition above about 30%); conditions: yeast transport mutant growth, absorbance 615 nm, 18 h; stronger effect = higher value
[7] = H69AR cells + 2 uM doxorubicin, measured here: viability with 2 uM doxorubicin, stronger effect = lower value
[8] = H69AR cells, compound alone cytotoxicity

Row | SMILES | viability [1] | viability [2] | viability [3] | differential viability (reversal) ([4]; H69AR cells + 2 uM doxorubicin) | viability [4, 7] [%] | viability [4, 8] [%] | inhibition [5] | inhibition [6]
1 | CCn1c(SCC(=O)Nc2ccc3c(c2)OCO3)nnc1-c1cnccn1 | 89% (inactive) | 93.1% (inactive) | 95.4% (inactive) | 5.74% (inactive) | 89.7 | 95.4 | -5.62% (inactive) | -0.73% (inactive)
2 | COCCCN1C(=O)C(O)=C(C(C)=O)C1c1ccccn1 (stereo not drawn) | 106% (inactive) | 102% (inactive) | 86.6% (inactive) | 0.675% (inactive) | 85.9 | 86.6 | -3.73% (inactive) | -1.45% (inactive)
3 | COc1ccc(N2CCN(C(=O)Cc3ccc(-n4c(=O)[nH]c5ccccc5c4=O)cc3)CC2)cc1 | 103% (inactive) | 75.8% (inactive) | 94.7% (inactive) | 3.2% (inactive) | 91.5 | 94.7 | 0.26% (inactive) | -3.11% (inactive)
4 | CCCC1(CCC)NC(=O)NC1=O | 121% (inactive) | 94.7% (inactive) | 98.2% (inactive) | 0.09% (inactive) | 98.1 | 98.2 | -0.26% (inactive) | 0.66% (inactive)
5 | CC1=Nn2c(nnc2-c2ccc(F)cc2)SC1 | 85% (inactive) | 97% (inactive) | 97.2% (inactive) | 0.585% (inactive) | 96.6 | 97.2 | -5.14% (inactive) | -2.55% (inactive)
6 | CCSc1nc(N)c(C#N)c(-c2ccccc2Cl)c1C#N | 105% (inactive) | 96.1% (inactive) | 75.9% (inactive) | -3% (inactive) | 78.9 | 75.9 | 0.14% (inactive) | 0% (inactive)
7 | Cc1cc(C(=O)Nc2cccnc2)no1 | 99% (inactive) | 101% (inactive) | 98.3% (inactive) | 0.295% (inactive) | 98 | 98.3 | 3.78% (inactive) | -2.18% (inactive)
8 | Cc1ccc2nc(/C(C#N)=N/O)[nH]c2c1 | 115% (inactive) | 84.9% (inactive) | 78.2% (inactive) | -2.1% (inactive) | 80.3 | 78.2 | -4.53% (inactive) | 0% (inactive)
9 | CC(O)Cn1cnc2c1c(=O)n(C)c(=O)n2C (stereo not drawn) | 107% (inactive) | 106% (inactive) | 95.8% (inactive) | -0.25% (inactive) | 96.1 | 95.8 | -1.04% (inactive) | 0.17% (inactive)
10 | CCn1c(SCC(=O)NC)nnc1C(C)C | 97% (inactive) | 123% (inactive) | 94.8% (inactive) | 8.98% (inactive) | 85.8 | 94.8 | -7.3% (inactive) | -4.91% (inactive)
11 | CCN(CC(=O)Nc1ccc2c(c1)CCC2)Cc1nc2ccccc2c(=O)[nH]1 | 77% (inactive) | 81.8% (inactive) | 71.5% (inactive) | -13.7% (inactive) | 85.2 | 71.5 | -2.6% (inactive) | 4.73% (inactive)
12 | CN1CCN(c2nc3c(c(=O)n(C)c(=O)n3C)n2Cc2cccc3ccccc23)CC1 | 129% (inactive) | 77.5% (inactive) | 84% (inactive) | 26.6% (inactive) | 57.4 | 84 | 0% (inactive) | 0.16% (inactive)
13 | Cc1nc2ccccn2c(=O)c1CCN1CCC(C(=O)c2ccc(F)cc2)CC1 | 75% (inactive) | 83.6% (inactive) | 86.3% (inactive) | -15.1% (inactive) | 101 | 86.3 | 1.69% (inactive) | 17.2% (inactive)
14 | CCOc1ccc2c(c1)c1nnc(SCC(=O)N3CCC(C)CC3)nc1n2C | 84% (inactive) | 70.9% (inactive) | 95.8% (inactive) | 8.51% (inactive) | 87.3 | 95.8 | -3.78% (inactive) | -1.45% (inactive)
15 | COc1ccc(Cn2nnnc2CN2CCOCC2)cc1 | 100% (inactive) | 97.4% (inactive) | 96.7% (inactive) | -5.83% (inactive) | 102 | 96.7 | -6.85% (inactive) | -0.81% (inactive)
16 | C=CCSc1nnc(NC(=O)c2ccc(S(=O)(=O)NCC3CCCO3)cc2)s1 (stereo not drawn) | 97% (inactive) | 84.3% (inactive) | 90.4% (inactive) | -2.83% (inactive) | 93.2 | 90.4 | -3.84% (inactive) | -3.71% (inactive)
17 | CC(=O)Nc1nnc(S(N)(=O)=O)s1 | 95% (inactive) | 88.7% (inactive) | 109% (inactive) | 24.6% (inactive) | 84.6 | 109 | -1.82% (inactive) | 3.33% (inactive)
18 | O=C(CN1CCCN(S(=O)(=O)c2ccc(F)cc2)CC1)Nc1ccccc1Br | 84% (inactive) | 87.7% (inactive) | 76.3% (inactive) | -7.18% (inactive) | 83.5 | 76.3 | 1.17% (inactive) | -1.48% (inactive)
19 | CC(=O)c1ccc(N2CCN(C(=O)c3cc(C)on3)CC2)cc1 | 100% (inactive) | 97.7% (inactive) | 111% (inactive) | 12.4% (inactive) | 98.9 | 111 | -6.99% (inactive) | -3.82% (inactive)
20 | Cc1onc(-c2ccccc2)c1C(=O)Nc1sc2c(c1C(N)=O)CCC2 | 88.5% (inactive) | 53.5% (inactive) | 62.1% (inactive) | -20.8% (inactive) | 82.8 | 62.1 | -1.71% (inactive) | -1% (inactive)
21 | O=C(Nc1ccccc1)N1CCC(c2ccccc2)C1 (stereo not drawn) | 62% (inactive) | 109% (inactive) | 86.7% (inactive) | 19.2% (inactive) | 67.5 | 86.7 | -2.6% (inactive) | 4.92% (inactive)
22 | Cc1csc(NC(=O)c2ccccc2C(=O)O)n1 | 103% (inactive) | 108% (inactive) | 95.3% (inactive) | -0.43% (inactive) | 95.8 | 95.3 | -2.27% (inactive) | 1.27% (inactive)
23 | CC1=C(C(=O)Nc2ccccc2C)C(c2ccc(C)o2)N2C(=O)CSC2=N1 (stereo not drawn) | 105% (inactive) | 106% (inactive) | 96.4% (inactive) | 8.25% (inactive) | 88.2 | 96.4 | -9.04% (inactive) | 2.26% (inactive)
24 | COc1cc(CC(=O)Oc2ccc3c(c2)OCO3)cc(OC)c1OC | 98% (inactive) | 104% (inactive) | 84.8% (inactive) | 0.695% (inactive) | 84.2 | 84.8 | -2.93% (inactive) | 2.91% (inactive)
25 | c1cc(C(c2nnnn2C2CCCC2)N2CCOCC2)ccn1 (stereo not drawn) | 96.5% (inactive) | 104% (inactive) | 91.9% (inactive) | -0.285% (inactive) | 92.2 | 91.9 | -8.22% (inactive) | 0.16% (inactive)
26 | Cc1nn(-c2ccccc2)c2[nH]c(C(F)(F)F)cc(=O)c12 | 131% (inactive) | 95.6% (inactive) | 108% (inactive) | -10.8% (inactive) | 118 | 108 | -5.62% (inactive) | 4.36% (inactive)
